The values that follow come from ChEMBL document CHEMBL1781902, “Anticancer properties of an important drug lead podophyllotoxin can be efficiently mimicked by diverse heterocyclic scaffolds accessible via one-step synthesis” (2011).

Active and inactive are the calls of the source. The calls are words filed in the database; no cut-off is given here.

The test system of experiment [1] is HeLa. Briefly: Antiproliferative activity against human HeLa cells after 48 hrs by MTT assay. The format is functional. The method, boiled down:
(§1)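 Cells were seeded at 2 × 10^4 cells/mL, allowed to adhere 24 h, then exposed 48 h to a concentration series, with DMSO as control. MTT was added for 2 h at 37 °C, formazan dissolved in DMSO and OD read at 490 nm. GI50 is the concentration giving 50% viability loss versus DMSO; 8 replicates, at least two independent experiments, ± SD.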
(In general: Formazan colour is commonly taken as a measure of viable cells.)

The subject of another experiment is MCF7. Briefly: Antiproliferative activity against human MCF7 cells after 48 hrs by MTT assay. The format is functional. The following applies: MCF7, 48 h. The method, boiled down:
as §1

The species entered for experiment [2] is Bos taurus. Briefly: Inhibition of purified bovine tubulin polymerization assessed as microtubule destabilization at 3 uM after 20 mins by fluorescence spectrophotometric analysis relative to control. In a few lines: (§2)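 Purified bovine tubulin was incubated at 37 °C in buffer with 10% glycerol and 1 mM GTP, each agent in a separate run, against a 0.05% DMSO control. Polymerization was followed by fluorescence spectrophotometry for 20 min, reading every 15 s.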

In experiment [3] the test system is Jurkat. Briefly: Induction of apoptosis in human Jurkat cells assessed as cleavage of caspase 3 substrate DEVD-p-nitroanaline 2 hrs by spectrophotometric analysis. The format is functional, cell-based. The method, boiled down: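 Jurkat cells (RPMI-1640, 10% FBS) were treated at 0.1, 0.5 and 1 μM alongside DMSO control. Lysates from 1 × 10^6 cells were normalized by BCA protein assay, then incubated with DEVD-pNA substrate for 2 h at 37 °C. Read at 405 nm and expressed relative to DMSO set as one. Quadruplicates, repeated at least twice.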

The species entered for experiment [4] is Bos taurus. The experiment in a line: Inhibition of purified bovine tubulin polymerization assessed as microtubule destabilization at 25 uM after 20 mins by fluorescence spectrophotometric analysis. In a few lines:
as §2

The subject of experiment [5] is Jurkat. The experiment in a line: Induction of apoptosis in human Jurkat cells at 5 to 8 nM after 48 hrs by annexinV-propidium iodide staining based FITC analysis. Type of experiment: functional, cell-based. The method, boiled down: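 Jurkat cells plated at 2 × 10^5 cells/mL were exposed for 48 h across a concentration range. They were pelleted, resuspended in HHB containing CaCl2, propidium iodide and Annexin-V-FITC, and labelled 20 min at 37 °C. Annexin-V-positive cells were scored by flow cytometry as % apoptotic. Triplicates, repeated at least twice, ± SD.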

Experiment [6] has as its system HeLa. The experiment in a line: Antimitotic activity in human HeLa cells assessed as disruption of interphase microtubule organization at 5 nM after 3 hrs by inverted microscopic analysis. The format is functional, cell-based. In a few lines: (§3)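 HeLa cells in DMEM with 10% fetal calf serum, pyruvate, bicarbonate and PSF were exposed for 3 h to compound diluted from DMSO stock into medium, carrier 0.1% DMSO. Cells were fixed in methanol at −20 °C, blocked 1 h in PBS with 5% BSA, then stained overnight at 4 °C with anti-tubulin, anti-Hec1 and Hoechst 33342. Imaged by epifluorescence microscopy with structured illumination.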

Experiment [7] relates to HeLa. The experiment in a line: Antimitotic activity in human HeLa cells assessed as disruption of mitotic microtubule organization at 5 nM after 3 hrs by inverted microscopic analysis. The format is functional, cell-based. The method, boiled down: as §3
In experiment [8] the test system is HeLa. The experiment in a line: Antimitotic activity in human HeLa cells assessed as nucleated microtubule at 10 uM after 3 hrs by inverted microscopic analysis. Type of experiment: functional, cell-based. The method, boiled down: as §3

`COc1cc(C2C3=C(COC3=O)Nc3[nH]ncc32)cc(OC)c1OC` (racemic): the GI50 in the experiment with HeLa [1] came to 3000 nM; with MCF7, 250 nM.
On the same counts, the results for `COc1cc(C2C3=C(COC3=O)Nc3c2ccc2ccccc32)cc(OC)c1OC` (racemic) are 3 nM and 3 nM.
Regarding `O=C1OCC2=C1C(c1cc(Br)cc(Br)c1)c1c(ccc3ccccc13)N2` (racemic), the results for the GI50 in the experiment on HeLa [1] and in the experiment on MCF7 were 420 nM and 201 nM, respectively.
Regarding `O=C1OCC2=C1C(c1cc(Br)cc(Br)c1)c1c([nH][nH]c1=O)N2` (racemic), the GI50 in the experiment on HeLa [1] and in the experiment with MCF7 was over 10000 nM each time.
Consider `O=C1OCC2=C1C(c1cccc(Br)c1)c1cn[nH]c1N2` (racemic), for which the GI50 in the experiment on HeLa [1] amounted to 75 nM; in the experiment with MCF7, 100 nM.
Turning to `O=C1OCC2=C1C(c1cc(Br)cc(Br)c1O)c1ccc3ccccc3c1N2` (racemic), the GI50 in the experiment on HeLa [1] was 18 nM; in the experiment with MCF7, 21 nM.
On to `O=C1OCC2=C1C(c1cncc(Br)c1)c1cn[nH]c1N2` (racemic), for which the GI50 with HeLa [1] worked out at 75 nM; in the experiment on MCF7 it was 15 nM.
For `COc1cc(C2C3=C(COC3=O)Nc3c2ccc2c(O)cccc32)cc(OC)c1OC` (racemic), the GI50 in the experiment on HeLa [1] and in the experiment on MCF7 was 3 nM throughout.
On to `Cc1n[nH]c2c1C(c1cccc(Br)c1)C1=C(COC1=O)N2` (racemic), for which the GI50 stood at 3000 nM with HeLa [1] and 4000 nM in the experiment with MCF7.
As to `O=C1OCC2=C1C(c1cc(Br)cs1)c1cn[nH]c1N2` (racemic), the results for the GI50 in the experiment with HeLa [1] and with MCF7 were 1150 nM and 740 nM, respectively.
On the same counts, the results for `COc1cc(Br)cc(C2C3=C(COC3=O)Nc3c2ccc2ccc(O)cc32)c1O` (racemic) are 6 nM and 3 nM.
For `O=C1OCC2=C1C(c1cc(Br)cc(Br)c1)c1ccc3ccc(O)cc3c1N2` (racemic) the same measures were 6 nM and 3 nM.
For `O=C1OCC2=C1C(c1cc(Br)cs1)c1ccc3ccc(O)cc3c1N2` (racemic) the same measures were 3 nM and 3 nM.
For `COc1cc(C2C3=C(COC3=O)Nc3ccc4ccccc4c32)cc(OC)c1OC` (racemic), the figures for the GI50 with HeLa [1] and in the experiment with MCF7 were 540 nM and 121 nM, respectively.
Regarding `O=C1OCC2=C1C(c1cc(Br)cc(Br)c1)c1cc3c(cc1N2)CCCC3` (racemic), the GI50 was determined as 100 nM in the experiment with HeLa [1] and 70 nM in the experiment with MCF7.
On the same counts, the results for `COc1cc(Br)cc(C2C3=C(COC3=O)Nc3[nH]ncc32)c1O` (racemic) are 25 nM and 30 nM.
Take `O=C1OCC2=C1C(c1cc(Br)ccc1O)c1ccc3ccc(O)cc3c1N2` (racemic): the GI50 in the experiment on HeLa [1] and in the experiment on MCF7 was 3 nM throughout.
Turning to `COc1cccc(C2C3=C(COC3=O)Nc3[nH]ncc32)c1O` (racemic), the GI50 is 2000 nM in the experiment with HeLa [1] and 500 nM in the experiment with MCF7.
For `O=C1OCC2=C1C(c1cc(Br)cc(Br)c1)c1ccc3ccccc3c1N2` (racemic) the same measures were 16 nM and 14 nM.
For `Cc1n[nH]c2c1C(c1cc(Br)ccc1O)C1=C(COC1=O)N2` (racemic) the same measures were 300 nM and 250 nM.
For the compound `CSc1nc(N)c2c(n1)NC1=C(C(=O)OC1)C2c1cc(Br)cc(Br)c1` (racemic), the GI50 is 561 nM in the experiment on HeLa [1] and 1020 nM with MCF7.
In the case of `CC(=O)O[C@H]1C(=O)[C@@]2(C)[C@H]([C@H](OC(=O)c3ccccc3)[C@]3(O)C[C@H](OC(=O)[C@H](O)[C@@H](NC(=O)c4ccccc4)c4ccccc4)C(C)=C1C3(C)C)[C@]1(OC(C)=O)CO[C@@H]1C[C@@H]2O`, the inhibition entry in the experiment listed under Bos taurus [2] is “inactive”.
With `Cc1n[nH]c2c1C(c1cncc(Br)c1)C1=C(COC1=O)N2` (racemic), the figures for the GI50 in the experiment on HeLa [1] and in the experiment with MCF7 were 3000 nM and 800 nM, respectively.
On the same counts, the results for `COc1cc(C2C3=C(COC3=O)Nc3[nH]ncc32)cc(Br)c1OC` (racemic) are 750 nM and 250 nM.
For `COc1cc(C2C3=C(COC3=O)Nc3c2ccc2[nH]ccc32)cc(OC)c1OC` (racemic) the same measures were 19 nM and 22 nM.
On the same counts, the results for `COc1cc(Br)cc(C2C3=C(COC3=O)Nc3[nH]nc(C)c32)c1O` (racemic) are 35 nM and 100 nM.
In the case of `O=C1OCC2=C1C(c1cc(Br)ccc1O)c1ccc3ccccc3c1N2` (racemic), the GI50 with HeLa [1] and with MCF7 was 3 nM throughout.
On to `O=C1OCC2=C1C(c1cc(Br)cc(Br)c1)c1ccc3c(O)cccc3c1N2` (racemic), for which the values for the GI50 with HeLa [1] and in the experiment with MCF7 were 21 nM and 23 nM, respectively.
`COc1cc(C2C3=C(COC3=O)Nc3nc(SC)nc(N)c32)cc(OC)c1OC` (racemic): the GI50 was determined as 125 nM in the experiment with HeLa [1] and 170 nM in the experiment with MCF7.
In the case of `COc1cc(C2C3=C(COC3=O)Nc3c2ccc2ccc(O)cc32)cc(OC)c1OC` (racemic), the 50% growth inhibitory concentration (GI50) in the experiment with HeLa [1] turned out to be 2 nM; in the experiment on MCF7 it was 3 nM.
For `O=C1OCC2=C1[C@H](c1cc(Br)cc(Br)c1)c1ccc3ccccc3c1N2` the same measures were 9 nM and 9 nM.
As to `O=C1OCC2=C1C(c1cc(Br)cc(Br)c1)c1ccc3[nH]ccc3c1N2` (racemic), the GI50 turned out to be 114 nM with HeLa [1] and 21 nM in the experiment on MCF7.
Turning to `COc1cc(Br)cc(C2C3=C(COC3=O)Nc3c2ccc2ccccc32)c1O` (racemic), the GI50 with HeLa [1] and with MCF7 was 3 nM throughout.
Consider `O=C1OCC2=C1C(c1cc(Br)cc(Br)c1)c1cn[nH]c1N2` (racemic), for which the GI50 with HeLa [1] and with MCF7 was 25 nM throughout. In addition, in the experiment with Jurkat [3], the result was Active. For the same compound, the inhibition entry in the experiment listed under Bos taurus [4] is “Active”.
Regarding `O=C1OCC2=C1C(c1cncc(Br)c1)c1ccc3ccc(O)cc3c1N2` (racemic), the GI50 in the experiment on HeLa [1] and in the experiment with MCF7 was 3 nM each time.
Take `O=C1OCC2=C1C(c1cc(Br)cs1)c1ccc3ccccc3c1N2` (racemic): the concentration for 50% growth inhibition (GI50) in the experiment on HeLa [1] and with MCF7 was 3 nM throughout.
On to `COc1cc(C2C3=C(COC3=O)Nc3[nH]nc(C)c32)cc(OC)c1OC` (racemic), for which the GI50 in the experiment with HeLa [1] and in the experiment with MCF7 was 5000 nM each time.
In the case of `COc1cc(C2C3=C(COC3=O)Nc3cc4c(cc32)CCCC4)cc(OC)c1OC` (racemic), the GI50 with HeLa [1] stood at 18 nM; in the experiment on MCF7, 19 nM.
With `Nc1cc2c(c3ccccc13)NC1=C(C(=O)OC1)C2c1cc(Br)cc(Br)c1` (racemic), the 50% growth inhibitory concentration (GI50) in the experiment on HeLa [1] came out at 21 nM; in the experiment with MCF7 it was 16 nM.
On the same counts, the results for `COc1cc(C2C3=C(COC3=O)Nc3c2ccc2ccc(O)cc32)cc(Br)c1OC` (racemic) are 2 nM and 3 nM.
`O=C1OCC2=C1[C@@H](c1cc(Br)cc(Br)c1)c1ccc3ccccc3c1N2`: the concentration for 50% growth inhibition (GI50) was 19000 nM in the experiment with HeLa [1] and 14000 nM in the experiment with MCF7.
For `COc1cc(C2C3=C(COC3=O)Nc3c2ccc2ccccc32)cc(Br)c1OC` (racemic) the same measures were 3 nM and 3 nM.
For `O=C1OCC2=C1C(c1cncc(Br)c1)c1ccc3ccccc3c1N2` (racemic) the same measures were 7 nM and 13 nM.
As for `O=C1OCC2=C1C(c1cc(Br)cc(Br)c1O)c1ccc3ccc(O)cc3c1N2` (racemic), the GI50 in the experiment with HeLa [1] is 7 nM; with MCF7, 3 nM.
On the same counts, the results for `COc1cc(C2C3=C(COC3=O)Nc3[nH][nH]c(=O)c32)cc(OC)c1OC` (racemic) are over 10000 nM and over 10000 nM.
On to `Cc1n[nH]c2c1C(c1cc(Br)cc(Br)c1)C1=C(COC1=O)N2` (racemic), for which the GI50 in the experiment with HeLa [1] and in the experiment with MCF7 was 75 nM throughout.
`O=C1OCC2=C1C(c1cc(Br)ccc1O)c1cn[nH]c1N2` (racemic): the figures for the GI50 in the experiment on HeLa [1] and in the experiment on MCF7 were 50 nM and 25 nM, respectively.
For `COc1cc(C2C3=C(COC3=O)Nc3[nH]nc(C)c32)cc(Br)c1OC` (racemic) the same measures were 750 nM and 1000 nM.
As for `O=C1OCC2=C1C(c1cc(Br)cc(Br)c1O)c1cn[nH]c1N2` (racemic), the results for the GI50 in the experiment with HeLa [1] and with MCF7 were 20 nM and 10 nM, respectively. Further, the outcome with Jurkat [5], in the experiment on Jurkat [3], in the experiment on HeLa [6], in the experiment on HeLa [7] and with HeLa [8] was Active. The inhibition result in the experiment listed under Bos taurus [4] was “Active”.

As a reminder, the GI50 is the concentration that inhibits growth by half.
